Screening data from PubChem BioAssay.
Sampled rows, rich in hits. Any-hit rate of the full collection: about 4.4%.
Tb MetRS inh: blocks T. brucei methionyl-tRNA synthetase activity. purified T. brucei MetRS, ATP depletion, Kinase-Glo luminescence. inhibition, % at 11.9 µM. hit rate 0.4% among 360,000;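 active = inhibition above a per-plate cutoff of the control wells' mean inhibition plus 3 SD, cut at about 5.5% in these data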;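 note: 0% = DMSO wells median and 100% = median of wells with control inhibitor compound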
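technique = Kinase-Glo luminescence, ATP depletion format | system = purified MetRS (methionyl-tRNA synthetase) enzyme from Trypanosoma brucei | timing = 15 min preincubation, 2 h reaction, all 25 °C | evaluation = percent inhibition versus plate control medians | dosing = single dose, 11.9 µM final nominal, 0.9% final DMSO | also added = substrates ATP, L-methionine and bulk Escherichia coli tRNA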
bovine MsrA act: activators of bovine methionine sulfoxide reductase A | AID 602163 | activation, % at 10.6 µM | hit rate 0.3% among 360,000 | purified bovine MsrA, absorbance read-out; in the data active = activation above about 7.5%;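 note: 0% = vehicle and 100% = reference activator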
HTR2A ag: mouse HTR2A agonism via beta-arrestin recruitment; hit rate 0.66% among 360,000; AID 624169; activation, % at 7.6 µM; CHO-K1 mHTR2A beta-arrestin complementation, luminescence; percent of 30 µM serotonin response; P35363;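 active = activation above a run cutoff, the mean activation of all tested compounds plus 3 SD, cut at about 14% in these data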;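 note: 0% = plate median of compound wells and 100% = 30 µM serotonin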
AI-2 QS modul: modulates the Vibrio harveyi AI-2 quorum sensing system. Vibrio harveyi JMH597 AI-2 luminescence/OD600 ratio, 9 h; stronger effect = lower value; strain lacks LuxN and CqsS sensors; 0 = neutral-control median. activity change, % at 7.5 µM. hit rate 0.4% among 300,000. AID 2094; in the data active = activity change below about -75%, passing the limit was not always enough;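 note: luminescence divided by OD600 gain over 9 h not by final OD600 alone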
AHR act: activates the human aryl hydrocarbon receptor | AID 2796 | AHR-responsive luciferase reporter cells, luminescence | hit rate 2.5% among 320,000 | activation, % at 5 µM; in the data active = activation above about 47%;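 note: 0% = vehicle wells and 100% = reference agonist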
MsrA inh: inhibitors of bovine MsrA; purified bovine MsrA, absorbance read-out; inhibition, % at 15.5 µM; hit rate 0.75% among 360,000; AID 651718; in the data active = inhibition above about 4.5%;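 note: 0% = vehicle wells with enzyme and 100% = reference inhibitor wells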
Numbers without * were called inactive; / = no result shown.

SMILES	Tb MetRS inh	bovine MsrA act	HTR2A ag	AI-2 QS modul	AHR act	MsrA inh
CCOC(=O)c1cnc2c(cnn2C)c1NCCCn1ccnc1	-1	-3	-1	6	59*	0
CCCCCCCCN1C(=O)[C@H](CC(=O)NCc2ccc(OC)c(OC)c2)C[C@@]2(C(=O)OC)CC(C)(C)CC=C12	0	/	-6	/	/	-1
Cc1cccc(Nc2nc(C)nc3c2oc2ccccc23)c1	0	-2	3	10	48*	2
CCc1cc2c(=O)c(-c3nc4ccccc4n3C)c(C(C)C)oc2c(CN2CCN(C)CC2)c1O	0	-3	3	6	1	2
Cc1ccc(C(c2cc(Cl)c3cccnc3c2O)N2CCN(C)CC2)cc1 (centres undefined)	0	-5	-25	-169*	10	/
Clc1ccccc1C1Nc2cccc3cccc(c23)N1	0	-4	1	-14	7	-1
CSc1nc(C)c2cc(C)oc2n1	0	-5	-2	31	11	-2
COCC(=O)N1C[C@H]2CON(C)[C@H]2C[C@H]1c1cccc(-c2cc(Cl)cc(Cl)c2)c1	/	/	/	/	/	0
Cc1cc(N2CCNC[C@@H]2C)ccc1N1C[C@@H](C)O[C@@H](C)C1	/	/	/	/	/	-1
COc1ccc(OC)c(Nc2nc(-c3sc(NC(=O)C(C)(C)C)nc3C)cs2)c1	0	-12	-3	8	61*	1
C(=N\n1c2ccccc2c2ccccc21)/c1ccccc1	0	-5	3	6	65*	0
COc1ccc(C(=O)Nc2nnc(C(F)(F)F)s2)cc1	0	1	1	11	59*	0
COC(=O)C1(C)COP(=O)(NC23CC4CC(CC(C4)C2)C3)OC1 (centres undefined)	0	-1	0	/	/	0
CC(C)c1ccccc1NC(=O)Nc1ccc2c(c1)OCO2	0	-1	5	23	56*	0
CC(/C=C/c1ccccc1)=N\Nc1nc(-c2ccccc2)cs1	0	-3	1	11	1	2
CC(=O)NC(=S)Nc1cccc2ccc(C)nc12	0	6	0	8	13	2
CC(=O)c1c(C)[nH]c(C(=O)Nc2ccc(C)cc2Br)c1C	0	-4	-4	37	52*	-1
O=c1c2ccccc2oc2cc(NCCCN3CCOCC3)ccc12	0	-3	-1	18	19	4.6*
Nc1nc2c(-c3ccc(Br)cc3)nnn2c2ccccc12	0	0	-3	5	54*	1
COc1ccc(N2CCN(C(CNC(=O)C(=O)NC3CCCC3)c3ccco3)CC2)cc1 (centres undefined)	0	-2	1	3	0	0
C#CCN1Cc2ccccc2Oc2cc(Br)ccc2S1(=O)=O	0	-1	1	/	/	1
O=C(NCc1ccccc1)[C@H]1CCCN1C(=O)[C@H]1CCCN1C(=O)N1CCCCC1	/	/	/	/	/	-1
CCN(CC)P(=O)(Nc1ccc(C)cc1Br)c1ccc(N(C)C)cc1NC(=O)c1ccco1 (centres undefined)	0	-1	0	20	49*	-1
Cc1cccnc1NC(=O)c1c(O)c2ccccc2n(C)c1=O	-1	-8	0	2	54*	1
CCC1C(=O)n2nc(-c3ccccc3)cc2N=C1C (centres undefined)	0	-3	3	31	51*	0
SMILES	Tb MetRS inh	bovine MsrA act	HTR2A ag	AI-2 QS modul	AHR act	MsrA inh
CC1=NN(C(N)=S)C(=O)C1N=Nc1cccc(C)c1 (centres undefined)	-1	-4	-2	11	64*	1
CCOc1ccc(NC(=O)c2c(NC(=O)CNCCN3CCOCC3)sc3c2CCC3)cc1	0	-1	-2	-10	21	0
Cc1cc(C)n(-c2ccc(-n3ccnc3)nn2)n1	0	-1	1	2	5	-1
CC1COc2c(N3CCN(C)CC3)c(F)cc3c(=O)c(C(=O)O)cn1c23 (centres undefined)	0	8.8*	0	7	-1	2
O=C1OCCN1C(=O)[C@H]1[C@H](c2ccc([N+](=O)[O-])cc2)C(c2ccccc2)=NN1c1ccc(Br)cc1	0	-2	4	/	/	4.8*
C#CCN1CC(COCCCC)Oc2cccc(F)c2S1(=O)=O (centres undefined)	/	/	/	/	/	0
O=C(Cn1cnc2ccccc21)c1ccc(Br)cc1	-1	-5	8	7	5	0
O=Cc1ccc(N2CCCCC2)cc1	0	-2	0	3	2	-1
CC(=O)Nc1cc2nn(-c3ccccc3)nc2cc1C	-1	-2	4	19	55*	2
CCOC(=O)C1=CCN(S(=O)(=O)c2ccccc2Br)C1c1ccc(C)cc1 (centres undefined)	0	-2	-1	/	/	0
COCCn1nnnc1CN(Cc1ccco1)Cc1cc2cc3c(cc2[nH]c1=O)OCO3	0	-2	0	18	72*	3
CC(=O)[C@@H]1[C@@H]2C(=O)N(C3CCCCC3)C(=O)[C@@H]2C2c3ccccc3C=CN21 (some centres undefined)	/	/	/	23	27	/
O=C1NC(=O)C(c2cn(-c3ccccc3)nc2-c2ccc(F)cc2)N1 (centres undefined)	0	-2	-2	-86*	6	-2
CCn1c2ccccc2c2cc(NC(=O)COC(=O)c3ccc(NC(=O)CC#N)cc3)ccc21	0	-4	-3	4	41	1
Cc1nc(SCC(=O)Nn2c(-c3ccccc3)nc3ccccc3c2=O)n[nH]1	-1	-1	-3	21	74*	0
C/C(=N\Nc1ccc(C(=O)O)cc1)c1ccc2c(c1)Nc1ccccc1S2	2	-1	1	47	68*	2
CN(Cc1ccccc1)C(=O)c1ncn2c1C(=O)N(C)CC2	-1	1	-2	/	/	-1
O=C(NCc1ccccc1)[C@H]1CCCN1C(=O)[C@H]1CCCN1C(=O)c1ccc(F)cc1	/	/	/	/	/	1
Cc1ccc(S(=O)(=O)N2CCC(C(=O)OCC(=O)NC3(C#N)CCCCC3)CC2)cc1C	0	-3	1	27	-1	-1
Cc1cc(C)n2nc(C(=O)OCC(=O)c3ccc(F)cc3)nc2n1	0	-2	8	15	6	0
CCOC(=O)c1c(C)[nH]c2cc(Br)c(OC)cc12	0	-3	1	12	51*	0
